VIM-2 inhibitor: inhibitors of Pseudomonas aeruginosa VIM-2 metallo-beta-lactamase. purified VIM-2, nitrocefin hydrolysis, epi-absorbance fluorescence. inhibition, % at 5.6 µM. 290,000 tested, 0.89% active. AID 1527;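 active means inhibition above the mean of all tested compounds plus 3 SD, cutoff set per screening run, cut at about 7.5% in these data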;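 further: red hydrolysis product quenches plate fluorescence so inhibitors raise well fluorescence; 0% = enzyme with DMSO and 100% = DMSO without enzyme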
IMP-1 inh: blocks Pseudomonas aeruginosa IMP-1 metallo-beta-lactamase | purified IMP-1, nitrocefin hydrolysis, epi-absorbance fluorescence | inhibition, % at 5.6 µM | 290,000 tested, 0.45% active | AID 1556;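 active means inhibition above the mean plus 3 SD of all compounds in the same screening run, cut at about 4.5% in these data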;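 further: 0% = IMP-1 with DMSO and 100% = DMSO wells lacking enzyme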
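system = purified recombinant IMP-1 beta-lactamase | amount = 0.2 nM IMP-1, as dispensed | medium = HEPES buffer pH 7.1 with ZnSO4 and Brij 35 | times = 25 °C, 15 min preincubation, 25 min reaction | detection = plate fluorescence quenching by hydrolysis product, ex 480/em 530 nm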
ANO1 block: blocks the mouse calcium-activated chloride channel TMEM16A; Q8BHY3; 310,000 tested, 1.2% active; normalized B-score (activity score, 25-100; higher = stronger inhibition) at 10 µM; HEK293 TMEM16A/YFP iodide influx fluorescence, ionomycin;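 active means ratio plate-corrected score three or more library SD toward inhibition, starting fluorescence score within five deviations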;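 further: score derived from kinetic fluorescence span divided by baseline fluorescence per well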
CHT allo act: allosteric activators of human choline transporter CHT; AID 488977; Q9GZV3; CHT-expressing cells, membrane potential dye, choline EC20; active compounds read high; LV-AA mutant CHT in HEK293 cells; 310,000 tested, 0.49% active; B-score at 10 µM;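 active means initial fluorescence not abnormally high and integrated response B-score, plate-corrected, over 3 SD above library mean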
Target sequence (Q9GZV3 whole entry, looked up): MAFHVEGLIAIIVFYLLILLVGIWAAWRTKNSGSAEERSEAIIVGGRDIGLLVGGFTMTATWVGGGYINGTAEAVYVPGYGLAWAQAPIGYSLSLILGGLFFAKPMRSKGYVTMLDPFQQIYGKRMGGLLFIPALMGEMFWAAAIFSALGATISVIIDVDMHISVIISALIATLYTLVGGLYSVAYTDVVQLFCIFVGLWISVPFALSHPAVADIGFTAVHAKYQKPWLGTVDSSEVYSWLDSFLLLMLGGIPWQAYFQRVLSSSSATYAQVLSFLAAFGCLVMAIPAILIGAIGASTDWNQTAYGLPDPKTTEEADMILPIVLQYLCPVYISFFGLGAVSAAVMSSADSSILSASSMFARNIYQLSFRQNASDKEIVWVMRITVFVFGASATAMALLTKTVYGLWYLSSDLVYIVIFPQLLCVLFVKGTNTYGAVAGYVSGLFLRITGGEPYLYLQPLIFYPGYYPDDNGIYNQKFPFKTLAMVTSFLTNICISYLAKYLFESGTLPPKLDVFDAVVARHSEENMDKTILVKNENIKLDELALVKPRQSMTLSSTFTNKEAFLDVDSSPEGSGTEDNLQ
CHT block: inhibitors of human choline transporter CHT. 310,000 tested, 0.86% active. B-score at 10 µM. AID 488975. CHT-expressing cells, membrane potential dye, choline response; active compounds read low;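 active means B-score over 3 SD under the library average, and starting fluorescence ratio not unusually high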;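 further: choline stimulus applied at its EC90 after an EC20 pre-addition; B-score computed on integrated fluorescence ratio after choline addition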
TMEM16A act: activates or potentiates the mouse TMEM16A chloride channel | Q8BHY3 | HEK293 TMEM16A/YFP-H148Q/I152L, iodide quench fluorescence; active compounds read low | B-score at 10 µM | 340,000 tested, 0.3% active;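 active means fluorescence-ratio B-score plate-corrected deviation score at least 3 library SD below zero, with starting fluorescence score within 5 deviations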;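 further: channel opened by trigger with iodide after compound preincubation; score built on the fluorescence ratio of max minus min over baseline; more negative score means more quench and so TMEM16A activation or potentiation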
VIM-2 confirm: VIM-2 inhibition, confirmation assay; shares compounds with IMP-1 inh; purified VIM-2 enzyme, nitrocefin absorbance; inhibition, % at 5.6 µM; 200 tested, 73% active; in the data active means inhibition above about 8%;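 further: 0% = enzyme with vehicle and 100% = no enzyme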
TEM-1 inh 2: blocks E. coli TEM-1 beta-lactamase, VIM-2 IMP-1 counter-screen. shares compounds with IMP-1 inh. nitrocefin absorbance inhibition. inhibition, % at 5.6 µM. 200 tested, 50% active; in the data active means inhibition above about 0.66%
IMP-1 inh conf: confirmation of P. aeruginosa IMP-1 metallo-beta-lactamase inhibitors. purified IMP-1 enzyme, absorbance substrate hydrolysis. 200 tested, 60% active. inhibition, % at 5.6 µM. shares compounds with IMP-1 inh; in the data active means inhibition above about 4.9%;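 further: 0% = enzyme with vehicle and 100% = vehicle without enzyme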
CHT inh conf: confirmation of human choline transporter CHT inhibitors. CHT activity remaining % of control (active compounds read low), % at 10 µM. CHT-expressing cells, choline membrane potential dye; LV-to-AA substituted CHT, HEK293 cells. AID 493221. 2,400 tested, 70% active. shares compounds with CHT block;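 active means choline transporter activity left, mean of duplicates at 10 µM, below buffer-only control mean minus 3 SD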;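 further: depolarization triggered by choline at its EC90 following an EC20 pre-addition; 0% = hemicholinium-3 full block and 100% = buffer-only control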
HEK293 CHT ctr: counter-screen for CHT inhibitors: effect in parental HEK293 cells; shares compounds with CHT block; membrane potential dye, choline response; active = decrease or increase beyond buffer ±3SD; membrane potential ratio readout (active if shifted either direction beyond buffer ±3SD; no single direction) at 10 µM; 2,400 tested, 4% active;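 further: parental cells lack the transporter so any hit is non-specific; ratio is peak minus trough fluorescence over baseline after EC90 choline challenge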
TMEM16A reconf: re-confirmation of mouse TMEM16A chloride channel inhibitors. AID 652189. shares compounds with ANO1 block. HEK293 TMEM16A/YFP-H148Q, iodide quench fluorescence; ionomycin added to raise cell calcium. 2,300 tested, 39% active. inhibition, % at 10 µM;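 active means mean duplicate percent inhibition, scaled so buffer wells are 0 and the reference blocker 100, over three buffer SD above buffer mean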
TMEM16A Ca cntr: counter-screen for TMEM16A inhibitors: effect on calcium mobilization; shares compounds with ANO1 block; 2,300 tested, 2% active; AID 652231; calcium response (% of ionomycin), % at 10 µM; TMEM16A/YFP HEK293, Fluo4 calcium mobilization;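 active means duplicate-averaged calcium signal over 20% of the ionomycin maximum, relative to buffer baseline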;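 further: each well's signal is peak minus trough fluorescence divided by its pre-addition baseline; 0% = buffer wells and 100% = ionomycin wells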
Parental YFP cnt: acts in parental YFP-HEK293 cells lacking TMEM16A, counter-screen; iodide YFP quench, ionomycin; shares compounds with ANO1 block; YFP ratio F(max-min)/F0 at 10 µM; 2,300 tested, under 10 active;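 active means yellow fluorescent protein signal ratio exceeding the buffer control mean by over 5 SD of those controls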;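 further: ratio is mean of duplicate wells from kinetic YFP trace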
ClC-1 inh: rat ClC-1 inhibition, TMEM16A specificity screen | shares compounds with ANO1 block | CHO ClC-1-YFP, iodide influx fluorescence quench; iodide control reads 0, buffer control 100 | ratio percent, % at 10 µM | 2,300 tested, under 10 active | AID 652236;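 active means duplicate-mean ratio percent above the mean of iodide-only control wells, which defines zero, plus 5 of their SD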;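 further: higher percent means stronger block of ClC-1 iodide influx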
An asterisk follows results filed as active; i = inactive; · = no result given; + = active, no number. This is a sample that favours compounds with a hit; in the whole collection about 3.4% have one here.

SMILES	VIM-2 inhibitor	IMP-1 inh	ANO1 block	CHT allo act	CHT block	TMEM16A act	CHT inh conf	HEK293 CHT ctr	others
C[n+]1ccccc1COc1ccc(C(C)(C)C)cc1	-2.1	-0.3	i	i	-7.3*	i	33.7%*	i
O=C1/C(=C/c2cccnc2)SC(=S)N1NS(=O)(=O)c1ccccc1	-0.1	-2.0	i	i	i	i	·	·
COc1ccc(-c2csc(Nc3ccc(C)cn3)n2)cc1OC	-3.0	-2.3	i	i	i	i	·	·
O=C(Cc1coc2cc(O)ccc12)NNC(=O)c1ccc(Br)s1	·	·	·	·	·	i	·	·
CN(C)c1ccc(N=Nc2ccccc2C(=O)OCC(=O)NC2CCCC2)cc1	-3.0	-7.7	i	i	i	i	·	·
COC(=O)c1cccc(Nc2ncnc3ccc(C)cc23)c1	1.1	-3.3	i	i	i	i	·	·
O=C(CCc1ccccc1O)NC1CCCc2ccccc21 (stereo unspecified)	-3.4	-2.2	i	i	-6.16*	i	i	i
c1ccc(-c2ccnc3ncnn23)nc1	-0.4	-0.8	i	i	i	i	·	·
CC(C)(C)C(=O)N1CCN(c2ccc(NC(=O)c3ccc4c(c3)OCCO4)cc2)CC1	2.0	-0.9	i	i	-5.38*	i	65.8%*	i
CN(C)/C=C1\C=C2C(=O)c3ccccc3N2C1=O	19.9*	20.9*	i	i	i	i	·	·	VIM-2 confirm=134.0*;TEM-1 inh 2=+;IMP-1 inh conf=118.7*
O=C(NCCN1CCCC1)c1ccc2c(c1)N(Cc1cccc(Cl)c1)C(=O)c1ccccc1S2(=O)=O	-0.9	-1.4	i	i	-9.49*	i	34.2%*	i
COc1ccc(-c2nc(N)ncc2-c2ccccc2)c(O)c1	0.6	-2.4	i	i	i	i	·	·
O=C1CCN(CCc2ccccc2)CCN1CCSc1ccccc1	-1.5	-3.3	i	i	-5.01*	i	49.5%*	i
Cc1ccc(NC(=O)/C(C#N)=C/c2ccc(C)s2)c(C)c1	-3.5	-4.3	i	i	i	i	·	·	TMEM16A reconf=i;TMEM16A Ca cntr=i;Parental YFP cnt=-1.08;ClC-1 inh=9.5
COc1ccccc1NC(=O)C1CCCN(c2nc(C)cc(C)n2)C1 (stereo unspecified)	-4.0	-4.2	i	i	-5.73*	i	i	i
Cc1ccc2nc(-c3ccc(NS(=O)(=O)c4ccc(F)c(F)c4)cc3)sc2c1	-0.1	-1.2	i	i	i	i	·	·
C=CCN(CC=C)S(=O)(=O)c1ccc(NC(=S)NC(=O)C2CC2)cc1	-1.4	-0.7	i	i	i	i	·	·
CCN1CCCC1CNC(=O)c1ccc2c(c1)N(Cc1ccccc1F)C(=O)c1ccccc1S2(=O)=O (stereo unspecified)	-0.1	-0.2	i	i	-5.31*	i	54.5%*	i
Cc1cc(SCC(=O)NCC2CCCO2)nc2ccccc12 (stereo unspecified)	-0.1	0.8	i	i	i	i	·	·
Cc1nn(-c2ccccc2)c2[nH]c(=O)cc(C(F)(F)F)c12	-0.1	-3.4	i	i	-5.18*	i	36.6%*	i
CCOC(=O)COc1ccc(S(=O)(=O)NCc2ccco2)cc1	3.2	-3.2	i	i	-7.61*	i	i	i
CCOC(=O)c1c(CCl)nc2ccccc2c1C	-1.4	-2.5	i	i	-8.92*	i	68.0%*	i
Cc1cc(C(=O)CSc2nncs2)c(C)n1-c1c(C)n(C)n(-c2ccccc2)c1=O	-2.8	-2.6	i	i	i	i	·	·
Cc1ccccc1OCCC(=O)OCC(=O)c1c(N)n(CC(C)C)c(=O)n(C)c1=O	-2.3	-0.1	i	i	-6.56*	i	58.4%*	i
CC(C)(C)c1ccc(C(=O)N/N=C/c2ccccn2)cc1	-0.5	-4.8	i	i	i	i	·	·
CCCOP(=O)(c1ccc(N(C)C)cc1)C(O)c1ccc(Br)cc1 (stereo unspecified)	-2.2	-3.2	i	i	-5.77*	i	68.0%*	i
COc1ccc(C=O)cc1Cn1cnc2c(cnn2C)c1=O	-1.6	-3.2	i	i	-5.71*	i	i	i
CCN1CCN(c2ncnc3scc(-c4ccc(OC)cc4)c23)CC1	-1.6	-0.9	i	i	-5.33*	i	50.9%*	i
Cc1ccc(C(=O)NCC(=O)OCC(=O)Nc2ccccc2C#N)s1	-3.8	-2.5	i	i	-12.9*	i	65.2%*	i

Source: PubChem BioAssay
